Measurements as given in ChEMBL document CHEMBL4808162, “Constraining the Side Chain of C-Terminal Amino Acids in Apelin-13 Greatly Increases Affinity, Modulates Signaling, and Improves the Pharmacokinetic Profile” (J Med Chem, 2021).
Peptide text beside a SMILES is read from it.

Legend:
Rattus norvegicus = assay: Hypotensive effect in Sprague-Dawley rat assessed as drop in mean arterial blood pressure at 19.6 nmol/kg, iv bolus injection measured after 1 min; assay type: functional
Summary of the method: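 Male Sprague-Dawley rats (250−300 g) under ketamine/xylazine (87/13 mg/kg i.m.) on a thermostatic pad. Mean arterial pressure recorded through a right carotid catheter. Saline vehicle bolus given, then 5 min later the peptide i.v. at 19.6 nmol/kg (n = 5) or 65 nmol/kg.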

[1] = Clearance in Sprague-Dawley rat plasma at 3 mg/kg, iv bolus injection measured up to 240 mins by LC-MS/MS analysis; assay type: ADME, organism-based
Summary of the method: (§1)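 Male Sprague-Dawley rats (250−300 g, 8−10 weeks), jugular vein catheter placed 24 h before dosing, n = 3. Single i.v. bolus in 0.9% saline at 3 mg/kg. Blood drawn at 5, 10, 30, 60, 120, 240 min into K2-EDTA tubes. Plasma cleaned by acetonitrile precipitation and HLB, then quantified by LC-MS/MS.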

[2] = Half life in Sprague-Dawley rat plasma at 3 mg/kg, iv bolus injection measured up to 240 mins by LC-MS/MS analysis; assay type: ADME, organism-based; summary of the method: as §1
Apelin receptor [3] = target: T1, Apelin receptor (Homo sapiens, UniProt P35414); assay: Agonist activity at human APJ receptor expressed in HEK293T cells co-expressing Galphai1 RlucII assessed as dissociation of Galphai1 from Gbetta/gamma subunit measured using coelenterazine luciferase substrate incubated for 5 mins by BRET assay; assay type: functional, cell-based, HEK293
T1 sequence (P35414 whole entry): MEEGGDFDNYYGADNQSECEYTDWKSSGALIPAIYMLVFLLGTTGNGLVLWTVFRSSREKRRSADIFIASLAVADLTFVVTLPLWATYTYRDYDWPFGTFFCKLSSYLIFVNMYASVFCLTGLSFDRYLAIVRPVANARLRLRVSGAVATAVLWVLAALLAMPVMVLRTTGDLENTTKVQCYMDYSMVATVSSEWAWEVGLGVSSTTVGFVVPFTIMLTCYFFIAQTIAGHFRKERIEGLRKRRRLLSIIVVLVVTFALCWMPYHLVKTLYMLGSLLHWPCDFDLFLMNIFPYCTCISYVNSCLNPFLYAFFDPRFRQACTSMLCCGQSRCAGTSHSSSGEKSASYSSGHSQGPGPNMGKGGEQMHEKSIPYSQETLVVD

Apelin receptor [4] = target: T1, Apelin receptor; assay: Agonist activity at human APJ receptor expressed in HEK293T cells co-expressing PDZ-Rho-Gef-RLucll and rGFP-CAAX assessed as induction of recruitment of Galpha12 to cell membrane using coelenterazine luciferase substrate incubated for 5 mins by BRET assay; assay type: functional, cell-based, HEK293
[5] = target: Angiotensin-converting enzyme 2 (Rattus norvegicus, UniProt Q5EGZ1); assay: Stability of the compound assessed as recombinant rat ACE2-mediated degradation measured up to 24 hrs by UPLC-MS analysis; assay type: ADME
Summary of the method: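 Recombinant rat ACE2 at 20 nM final in 100 mM Tris-HCl, 100 mM NaCl, 10 μM ZnCl2, pH 7.4. Peptide at 50 μM final with N,N-dimethylbenzamide internal standard, incubated 1, 2 and 24 h at 37 °C with shaking. Reaction stopped with EDTA; blank used pre-inactivated enzyme. Remaining peptide measured by UPLC-MS in SIM mode, oxidized forms summed; n = 3.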

[6] = AUCtot in Sprague-Dawley rat plasma at 3 mg/kg, iv bolus injection measured up to 240 mins by LC-MS/MS analysis; assay type: ADME, organism-based; set-up: route intravenous, dose 3 mg/kg, time <=240; conditions: in vivo, 4 h; summary of the method: as §1
Apelin receptor [7] = target: T1, Apelin receptor; assay: Agonist activity at human APJ receptor expressed in HEK293 cells co-expressing Rlucll-beta-arrestin2 assessed as induction of beta-arrestin2 recruitment to receptor incubated for 30 mins by BRET assay; assay type: functional, cell-based
[8] = Stability in Sprague-Dawley rat plasma assessed as half life measured up to 24 hrs by UPLC-MS analysis; assay type: ADME, cell-free
Summary of the method: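 Peptide (6 μL of 1 mM aqueous solution) incubated with 27 μL male Sprague-Dawley rat plasma at 37 °C. Time points 0, 1, 2, 4, 7, 24 h, or 0–120 min for labile peptides. Reaction quenched with acetonitrile-ethanol containing N,N-dimethylbenzamide internal standard, filtered, then UPLC-MS. t1/2 from one-phase exponential decay; at least three experiments.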

Apelin receptor [9] = target: T1, Apelin receptor; assay: Displacement of [125I] [NIe75,Tyr77]Pyr-apelin-13 from YFP-tagged human APJ receptor expressed in HEK293 cells incubated for 1 hr by gamma counting analysis; assay type: cell-based

Sequence of Angiotensin-converting enzyme 2 (Q5EGZ1 whole entry): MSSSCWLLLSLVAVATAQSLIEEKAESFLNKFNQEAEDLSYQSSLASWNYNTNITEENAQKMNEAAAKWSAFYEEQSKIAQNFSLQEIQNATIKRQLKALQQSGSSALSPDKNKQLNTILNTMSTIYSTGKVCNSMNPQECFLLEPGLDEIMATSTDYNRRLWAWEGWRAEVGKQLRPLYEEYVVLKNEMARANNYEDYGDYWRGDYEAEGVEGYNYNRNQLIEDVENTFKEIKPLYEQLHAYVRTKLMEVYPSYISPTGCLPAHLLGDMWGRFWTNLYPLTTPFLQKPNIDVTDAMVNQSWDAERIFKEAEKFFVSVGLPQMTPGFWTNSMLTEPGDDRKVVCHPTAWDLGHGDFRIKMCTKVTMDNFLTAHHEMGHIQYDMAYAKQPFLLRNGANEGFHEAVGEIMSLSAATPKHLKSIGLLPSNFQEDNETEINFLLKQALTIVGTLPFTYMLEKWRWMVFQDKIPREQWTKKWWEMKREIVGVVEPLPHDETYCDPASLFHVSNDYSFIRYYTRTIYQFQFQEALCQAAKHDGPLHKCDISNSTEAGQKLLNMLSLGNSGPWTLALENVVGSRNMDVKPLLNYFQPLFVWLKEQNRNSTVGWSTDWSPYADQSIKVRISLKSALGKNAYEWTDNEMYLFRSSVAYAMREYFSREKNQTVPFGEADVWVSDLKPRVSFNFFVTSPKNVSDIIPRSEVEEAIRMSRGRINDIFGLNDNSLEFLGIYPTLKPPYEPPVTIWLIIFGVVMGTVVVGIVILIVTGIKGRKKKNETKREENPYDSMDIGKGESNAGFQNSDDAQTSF

## CCCC[C@H](NC(=O)[C@@H]1CCCN1C(=O)CNC(=O)[C@H](CCCCN)NC(=O)[C@H](Cc1cnc[nH]1)NC(=O)[C@H](CO)NC(=O)[C@H](CC(C)C)NC(=O)[C@H](CCCNC(=N)N)NC(=O)[C@@H]1CCCN1C(=O)[C@H](CCCNC(=N)N)NC(=O)[C@@H]1CCC(=O)N1)C(=O)N[C@@H](Cc1cccc2ccccc12)C(=O)NC(Cc1ccccc1)(Cc1ccccc1)C(=O)O (HELM PEPTIDE1{[Glp].R.P.R.L.S.H.K.G.P.[Nle].[O=C([C@H](Cc1cccc2ccccc12)N[*:1])[*:2]].[O=C(O)C(Cc1ccccc1)(Cc1ccccc1)N[*:1]]}$$$$V2.0) [listing 1 of 2 here]
Rattus norvegicus
  Activity: 30 mmHg

## CCCC[C@H](NC(=O)[C@@H]1CCCN1C(=O)CNC(=O)[C@H](CCCCN)NC(=O)[C@H](Cc1cnc[nH]1)NC(=O)[C@H](CO)NC(=O)[C@H](CC(C)C)NC(=O)[C@H](CCCNC(=N)N)NC(=O)[C@@H]1CCCN1C(=O)[C@H](CCCNC(=N)N)NC(=O)[C@@H]1CCC(=O)N1)C(=O)N[C@H]1Cc2c([nH]c3ccccc23)CN([C@@H](Cc2ccccc2)C(=O)O)C1=O [listing 1 of 2 here]
[1]
  clearance: 23 mL/min/kg
[2]
  half-life: 0.333 h
Apelin receptor [3]; hek293
  EC50: 2.5 nM
Apelin receptor [4]; hek293
  EC50: 11 nM
[5]
  Stabilty: Stable
[6]
  AUC: 0.13 mg·min/mL
Apelin receptor [7]; hek293
  EC50: 25 nM
[8]
  half-life: 5.8 h
Apelin receptor [9]; hek293
  Ki: 0.08 nM

## CCCC[C@H](NC(=O)[C@@H]1CCCN1C(=O)CNC(=O)[C@H](CCCCN)NC(=O)[C@H](Cc1cnc[nH]1)NC(=O)[C@H](CO)NC(=O)[C@H](CC(C)C)NC(=O)[C@H](CCCNC(=N)N)NC(=O)[C@@H]1CCCN1C(=O)[C@H](CCCNC(=N)N)NC(=O)[C@@H]1CCC(=O)N1)C(=O)N[C@@H](Cc1cccc2ccccc12)C(=O)N1Cc2ccccc2C[C@@H]1C(=O)O
Apelin receptor [3]
  EC50: 1.6 nM
Apelin receptor [4]
  EC50: 15 nM
Apelin receptor [7]
  EC50: 32 nM
[8]
  half-life: 3.4 h
Apelin receptor [9]
  Ki: 0.09 nM

## CCCC[C@H](NC(=O)[C@@H]1CCCN1C(=O)CNC(=O)[C@H](CCCCN)NC(=O)[C@H](Cc1cnc[nH]1)NC(=O)[C@H](CO)NC(=O)[C@H](CC(C)C)NC(=O)[C@H](CCCNC(=N)N)NC(=O)[C@@H]1CCCN1C(=O)[C@H](CCCNC(=N)N)NC(=O)[C@@H]1CCC(=O)N1)C(=O)N[C@H]1Cc2c([nH]c3ccccc23)CN([C@@H](Cc2ccccc2)C(=O)O)C1=O [listing 2 of 2 here]
Rattus norvegicus
  Activity: 30 mmHg

## CCCC[C@H](NC(=O)[C@@H]1CCCN1C(=O)CNC(=O)[C@H](CCCCN)NC(=O)[C@H](Cc1cnc[nH]1)NC(=O)[C@H](CO)NC(=O)[C@H](CC(C)C)NC(=O)[C@H](CCCNC(=N)N)NC(=O)[C@@H]1CCCN1C(=O)[C@H](CCCNC(=N)N)NC(=O)[C@@H]1CCC(=O)N1)C(=O)N[C@@H](Cc1c[nH]c2ccccc12)C(=O)N[C@@H](Cc1ccccc1)C(=O)O
Apelin receptor [3]; hek293
  EC50: 3.8 nM
Apelin receptor [4]; hek293
  EC50: 17 nM
[5]
  Stabilty: Unstable
Apelin receptor [7]; hek293
  EC50: 38 nM
[8]
  half-life: 0.2 h
Apelin receptor [9]; hek293
  Ki: 0.18 nM

## CCCC[C@H](NC(=O)[C@@H]1CCCN1C(=O)CNC(=O)[C@H](CCCCN)NC(=O)[C@H](Cc1cnc[nH]1)NC(=O)[C@H](CO)NC(=O)[C@H](CC(C)C)NC(=O)[C@H](CCCNC(=N)N)NC(=O)[C@@H]1CCCN1C(=O)[C@H](CCCNC(=N)N)NC(=O)[C@@H]1CCC(=O)N1)C(=O)N[C@H](Cc1cccc2ccccc12)C(=O)N[C@H](Cc1cc(C2CCCC2)c(O)c(C2CCCC2)c1)C(=O)O
Apelin receptor [3]
  EC50: 10 nM
Apelin receptor [4]
  EC50: 178 nM
Apelin receptor [7]
  EC50: 95 nM
[8]
  half-life: > 24 h
Apelin receptor [9]
  Ki: 1.1 nM

## CCCC[C@H](NC(=O)[C@@H]1CCCN1C(=O)CNC(=O)[C@H](CCCCN)NC(=O)[C@H](Cc1cnc[nH]1)NC(=O)[C@H](CO)NC(=O)[C@H](CC(C)C)NC(=O)[C@H](CCCNC(=N)N)NC(=O)[C@@H]1CCCN1C(=O)[C@H](CCCNC(=N)N)NC(=O)[C@@H]1CCC(=O)N1)C(=O)N[C@H](Cc1cccc2ccccc12)C(=O)N1Cc2ccccc2C(C)(C)C1C(=O)O (stereo partly specified)
Apelin receptor [3]
  EC50: 4.1 nM
Apelin receptor [4]
  EC50: 10 nM
Apelin receptor [7]
  EC50: 34 nM
[8]
  half-life: 6.3 h
Apelin receptor [9]
  Ki: 0.16 nM

## CCCC[C@H](NC(=O)[C@@H]1CCCN1C(=O)CNC(=O)[C@H](CCCCN)NC(=O)[C@H](Cc1cnc[nH]1)NC(=O)[C@H](CO)NC(=O)[C@H](CC(C)C)NC(=O)[C@H](CCCNC(=N)N)NC(=O)[C@@H]1CCCN1C(=O)[C@H](CCCNC(=N)N)NC(=O)[C@@H]1CCC(=O)N1)C(=O)N[C@@H](Cc1cccc2ccccc12)C(=O)N[C@@H](Cc1ccccc1)C(=O)O
Apelin receptor [3]; hek293
  EC50: 4.4 nM
Apelin receptor [4]; hek293
  EC50: 9.2 nM
Apelin receptor [7]; hek293
  EC50: 41 nM
[8]
  half-life: 0.4 h
Apelin receptor [9]; hek293
  Ki: 0.12 nM

## CCCC[C@H](NC(=O)[C@@H]1CCCN1C(=O)CNC(=O)[C@H](CCCCN)NC(=O)[C@H](Cc1cnc[nH]1)NC(=O)[C@H](CO)NC(=O)[C@H](CC(C)C)NC(=O)[C@H](CCCNC(=N)N)NC(=O)[C@@H]1CCCN1C(=O)[C@H](CCCNC(=N)N)NC(=O)[C@@H]1CCC(=O)N1)C(=O)N[C@H](Cc1cccc2ccccc12)C(=O)N1Cc2ccccc2C[C@H]1C(=O)O
Apelin receptor [3]; hek293
  EC50: 4.2 nM
Apelin receptor [4]; hek293
  EC50: 28 nM
Apelin receptor [7]; hek293
  EC50: 33 nM
[8]
  half-life: 6.1 h
Apelin receptor [9]; hek293
  Ki: 0.08 nM

## CCCC[C@H](NC(=O)[C@@H]1CCCN1C(=O)CNC(=O)[C@H](CCCCN)NC(=O)[C@H](Cc1cnc[nH]1)NC(=O)[C@H](CO)NC(=O)[C@H](CC(C)C)NC(=O)[C@H](CCCNC(=N)N)NC(=O)[C@@H]1CCCN1C(=O)[C@H](CCCNC(=N)N)NC(=O)[C@@H]1CCC(=O)N1)C(=O)N1CCC[C@H]1C(=O)N1Cc2ccccc2C[C@H]1C(=O)O
Apelin receptor [3]
  EC50: 2.5 nM
Apelin receptor [4]
  EC50: 88 nM
Apelin receptor [7]
  EC50: 67 nM
[8]
  half-life: 1.3 h
Apelin receptor [9]
  Ki: 1.1 nM

## CCCC[C@H](NC(=O)[C@@H]1CCCN1C(=O)CNC(=O)[C@H](CCCCN)NC(=O)[C@H](Cc1cnc[nH]1)NC(=O)[C@H](CO)NC(=O)[C@H](CC(C)C)NC(=O)[C@H](CCCNC(=N)N)NC(=O)[C@@H]1CCCN1C(=O)[C@H](CCCNC(=N)N)NC(=O)[C@@H]1CCC(=O)N1)C(=O)N[C@H](Cc1cccc2ccccc12)C(=O)N1Cc2[nH]c3ccccc3c2C[C@@H]1C(=O)O
Apelin receptor [3]
  EC50: 6 nM
Apelin receptor [4]
  EC50: 25 nM
Apelin receptor [7]
  EC50: 96 nM
[8]
  half-life: 7.8 h
Apelin receptor [9]
  Ki: 1.01 nM

## CCCC[C@H](NC(=O)[C@@H]1CCCN1C(=O)CNC(=O)[C@H](CCCCN)NC(=O)[C@H](Cc1cnc[nH]1)NC(=O)[C@H](CO)NC(=O)[C@H](CC(C)C)NC(=O)[C@H](CCCNC(=N)N)NC(=O)[C@@H]1CCCN1C(=O)[C@H](CCCNC(=N)N)NC(=O)[C@@H]1CCC(=O)N1)C(=O)N[C@@H](Cc1cccc2ccccc12)C(=O)NC(Cc1ccccc1)(Cc1ccccc1)C(=O)O (HELM PEPTIDE1{[Glp].R.P.R.L.S.H.K.G.P.[Nle].[O=C([C@H](Cc1cccc2ccccc12)N[*:1])[*:2]].[O=C(O)C(Cc1ccccc1)(Cc1ccccc1)N[*:1]]}$$$$V2.0) [listing 2 of 2 here]
[1]
  clearance: 27 mL/min/kg
[2]
  half-life: 0.433 h
Apelin receptor [3]
  EC50: 3.8 nM
Apelin receptor [4]
  EC50: 2.8 nM
[5]
  Stabilty: Stable
[6]
  AUC: 0.12 mg·min/mL
Apelin receptor [7]
  EC50: 36 nM
[8]
  half-life: 7.3 h
Apelin receptor [9]
  Ki: 0.08 nM

## CCCC[C@H](NC(=O)[C@@H]1CCCN1C(=O)CNC(=O)[C@H](CCCCN)NC(=O)[C@H](Cc1cnc[nH]1)NC(=O)[C@H](CO)NC(=O)[C@H](CC(C)C)NC(=O)[C@H](CCCNC(=N)N)NC(=O)[C@@H]1CCCN1C(=O)[C@H](CCCNC(=N)N)NC(=O)[C@@H]1CCC(=O)N1)C(=O)N1CCC[C@H]1C(=O)NC(Cc1ccccc1)(Cc1ccccc1)C(=O)O
Apelin receptor [3]
  EC50: 1.5 nM
Apelin receptor [4]
  EC50: 10 nM
Apelin receptor [7]
  EC50: 19 nM
[8]
  half-life: 0.5 h
Apelin receptor [9]
  Ki: 0.04 nM
